Values after ≈ are worked out from the molar mass of the structure shown.
Key:
[1] = test system: Escherichia coli; test: In vitro antibacterial activity against the Escherichia coli DC 2; type: functional
[2] = test system: Staphylococcus epidermidis; test: In vitro antibacterial activity against the Ofloxacin Resistant Staphylococcus epidermidis 291; type: functional
Summary of the method: (§1)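 MICs by agar dilution following National Committee for Clinical Laboratory Standards recommendations; all strains obtained from Hoechst.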

[3] = test system: Pseudomonas aeruginosa; test: In vitro antibacterial activity against the Pseudomonas aeruginosa 1592E; type: functional
[4] = test system: Staphylococcus epidermidis; test: In vitro antibacterial activity against the Ofloxacin Resistant Staphylococcus epidermidis 319; type: functional; summary of the method: as §1
[5] = test system: Staphylococcus aureus; test: In vitro antibacterial activity against the Ofloxacin Resistant Staphylococcus aureus 293; type: functional; summary of the method: as §1
[6] = test system: Streptococcus pyogenes; test: In vitro antibacterial activity against the Streptococcus pyogenes 77A; type: functional
[7] = test system: Staphylococcus aureus; test: In vitro antibacterial activity against the Staphylococcus aureus SG511; type: functional
[8] = test system: Staphylococcus aureus; test: In vitro antibacterial activity against the Ofloxacin Resistant Staphylococcus aureus 303; type: functional; summary of the method: as §1
[9] = test system: Pseudomonas aeruginosa; test: In vitro antibacterial activity against the Pseudomonas aeruginosa 1771M; type: functional
[10] = test system: Staphylococcus aureus; test: In vitro antibacterial activity against the Methicillin-Resistant Staphylococcus aureus (MRSA) 705 E; type: functional; summary of the method: as §1
[11] = test system: Salmonella typhimurium; test: In vitro antibacterial activity against the Salmonella Typhimurium; type: functional, Salmonella enterica subsp. enterica serovar Typhimurium; conditions: Salmonella enterica
[12] = test system: Enterococcus sp.; test: In vitro antibacterial activity against the Ofloxacin Resistant Enterococcus knothe 101; type: functional; summary of the method: as §1
[13] = test system: Staphylococcus aureus; test: In vitro antibacterial activity against the Ofloxacin Resistant Staphylococcus aureus 179; type: functional; summary of the method: as §1
[14] = test system: Streptococcus pyogenes; test: In vitro antibacterial activity against the Streptococcus pyogenes 308A; type: functional
[15] = test system: Enterobacter cloacae; test: In vitro antibacterial activity against the Enterobacter cloacae 1321 E; type: functional
[16] = test system: Klebsiella; test: In vitro antibacterial activity against the Ofloxacin Resistant Klebsiella species 30-92; type: functional; summary of the method: as §1
[17] = test system: Pseudomonas aeruginosa; test: In vitro antibacterial activity against the Ofloxacin Resistant Pseudomonas aeruginosa 279II; type: functional; summary of the method: as §1
[18] = test system: Escherichia coli; test: In vitro antibacterial activity against the Escherichia coli 078; type: functional
[19] = test system: Staphylococcus aureus; test: In vitro antibacterial activity against the Methicillin-Resistant Staphylococcus aureus (MRSA) 690 E; type: functional; summary of the method: as §1
[20] = test system: Staphylococcus aureus; test: In vitro antibacterial activity against the Methicillin-Resistant Staphylococcus aureus (MRSA) 692 E; type: functional; summary of the method: as §1
[21] = test system: Staphylococcus aureus; test: In vitro antibacterial activity against the Methicillin-Resistant Staphylococcus aureus (MRSA) 701 E; type: functional; summary of the method: as §1
[22] = test system: Staphylococcus aureus; test: In vitro antibacterial activity against the Methicillin-Resistant Staphylococcus aureus (MRSA) 707 E; type: functional; summary of the method: as §1
[23] = test system: Staphylococcus aureus; test: In vitro antibacterial activity against the Staphylococcus aureus 285; type: functional
[24] = test system: Staphylococcus aureus; test: In vitro antibacterial activity against the Methicillin-Resistant Staphylococcus aureus (MRSA) 697 E; type: functional; summary of the method: as §1
[25] = Plasma concentration for the compound was determined in rats at 50 mg/kg dose; type: ADME, organism-based; design: dose 50 mg/kg; conditions: rat
Summary of the method: (§2)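 Pharmacokinetics were measured in SD rats given 50mg/kg, reporting Cmax, Tmax, T1/2 and AUC.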

[26] = test system: V79-4; test: Cytotoxicity was determined for the compound in V79-4 cell line; type: functional, cell-based; conditions: Cricetulus griseus
[27] = Half-life period for the compound was determined in rats at 50 mg/kg dose; type: ADME, organism-based; design: dose 50 mg/kg; conditions: rat, in vivo
[28] = test system: HepG2; test: Cytotoxicity was determined for the compound in HepG2 cell line; type: functional, cell-based; conditions: Homo sapiens
[29] = Maximum plasma concentration reached by compound was determined in rats at 50 mg/kg dose; type: ADME, organism-based; design: dose 50 mg/kg; conditions: rat; summary of the method: as §2
[30] = Time for maximum plasma concentration reached by compound was determined in rats at 50 mg/kg dose; type: ADME, organism-based; design: dose 50 mg/kg; conditions: rat; summary of the method: as §2

Structure (SMILES)	MIC [1]	MIC [2]	MIC [3]	MIC [4]	MIC [5]	MIC [6]	MIC [7]	MIC [8]	MIC [9]	MIC [10]	MIC [11]	MIC [12]	MIC [13]	MIC [14]	MIC [15]	MIC [16]	MIC [17]	MIC [18]	MIC [19]	MIC [23]	other results
CO/N=C1\CN(c2c(F)c(N)c3c(=O)c(C(=O)O)cn(C4CC4)c3c2F)CC1(C)CN.Cl (stereo unspecified)	0.007 µg/mL	0.025 µg/mL	0.391 µg/mL	0.049 µg/mL	0.025 µg/mL	< 0.002 µg/mL	< 0.002 µg/mL	0.025 µg/mL	0.195 µg/mL	0.004 µg/mL	< 0.002 µg/mL	0.025 µg/mL	0.025 µg/mL	0.013 µg/mL	< 0.002 µg/mL	0.781 µg/mL	6.25 µg/mL	< 0.002 µg/mL	–	–	–
CO/N=C1\CN(c2nc3c(cc2F)c(=O)c(C(=O)O)cn3C2CC2)C[C@@]1(C)CN.Cl	0.098 µg/mL	3.12 µg/mL	0.781 µg/mL	6.25 µg/mL	1.56 µg/mL	0.098 µg/mL	0.049 µg/mL	0.781 µg/mL	0.391 µg/mL	0.049 µg/mL	0.013 µg/mL	0.391 µg/mL	1.56 µg/mL	0.195 µg/mL	0.007 µg/mL	3.12 µg/mL	6.25 µg/mL	0.025 µg/mL	0.025 µg/mL	0.049 µg/mL	MIC [20]: 0.025 µg/mL; MIC [21]: 0.049 µg/mL; MIC [22]: 0.013 µg/mL; MIC [24]: 0.025 µg/mL
CO/N=C1\CN(c2c(F)cc3c(=O)c(C(=O)O)cn(C4CC4)c3c2F)CC1(C)CN.Cl (stereo unspecified)	0.049 µg/mL	–	1.56 µg/mL	–	–	0.025 µg/mL	0.013 µg/mL	–	0.781 µg/mL	–	0.025 µg/mL	–	–	0.098 µg/mL	0.013 µg/mL	–	–	0.025 µg/mL	–	0.013 µg/mL	–
CO/N=C1\CN(c2c(F)cc3c(=O)c(C(=O)O)cn(C4CC4)c3c2Cl)CC1(C)CN.Cl (stereo unspecified)	0.025 µg/mL	–	0.781 µg/mL	–	–	0.025 µg/mL	0.007 µg/mL	–	0.195 µg/mL	–	0.025 µg/mL	–	–	0.195 µg/mL	0.004 µg/mL	–	–	0.007 µg/mL	–	0.007 µg/mL	–
CO/N=C1\CN(c2nc3c(cc2F)c(=O)c(C(=O)O)cn3C2CC2)CC1CN (stereo unspecified) [GEMIFLOXACIN]	0.025 µg/mL (≈ 0.0642 µM)	1.56 µg/mL (≈ 4.01 µM)	0.391 µg/mL (≈ 1 µM)	3.12 µg/mL (≈ 8.03 µM)	0.781 µg/mL (≈ 2.01 µM)	0.025 µg/mL (≈ 0.0642 µM)	0.013 µg/mL (≈ 0.0334 µM)	0.781 µg/mL (≈ 2.01 µM)	0.195 µg/mL (≈ 0.501 µM)	0.098 µg/mL (≈ 0.252 µM)	0.004 µg/mL (≈ 0.0103 µM)	0.098 µg/mL (≈ 0.252 µM)	0.781 µg/mL (≈ 2.01 µM)	0.195 µg/mL (≈ 0.501 µM)	0.004 µg/mL (≈ 0.0103 µM)	0.781 µg/mL (≈ 2.01 µM)	6.25 µg/mL (≈ 16.1 µM)	0.007 µg/mL (≈ 0.018 µM)	0.098 µg/mL (≈ 0.252 µM)	0.025 µg/mL (≈ 0.0642 µM)	AUC [25]: 25800 ng·h/mL; IC50 [26]: 10.1 µg/mL (≈ 25.9 µM); MIC [20]: 0.049 µg/mL (≈ 0.126 µM); half-life [27]: 2.12 h; IC50 [28]: 13.5 µg/mL (≈ 34.6 µM); Cmax [29]: 6630 ng/mL; MIC [21]: 0.098 µg/mL (≈ 0.252 µM); Tmax [30]: 1 h; MIC [22]: 0.025 µg/mL (≈ 0.0642 µM); MIC [24]: 0.049 µg/mL (≈ 0.126 µM)
O=C(O)c1cn(C2CC2)c2cc(N3CCNCC3)c(F)cc2c1=O [CIPROFLOXACIN]	0.098 µg/mL (≈ 0.296 µM)	50 µg/mL (≈ 151 µM)	0.195 µg/mL (≈ 0.589 µM)	100 µg/mL (≈ 302 µM)	12.5 µg/mL (≈ 37.7 µM)	0.391 µg/mL (≈ 1.18 µM)	0.195 µg/mL (≈ 0.589 µM)	12.5 µg/mL (≈ 37.7 µM)	0.098 µg/mL (≈ 0.296 µM)	0.391 µg/mL (≈ 1.18 µM)	–	0.781 µg/mL (≈ 2.36 µM)	12.5 µg/mL (≈ 37.7 µM)	3.12 µg/mL (≈ 9.43 µM)	–	1.56 µg/mL (≈ 4.72 µM)	–	–	0.391 µg/mL (≈ 1.18 µM)	0.781 µg/mL (≈ 2.36 µM)	AUC [25]: 12700 ng·h/mL; IC50 [26]: 58.5 µg/mL (≈ 177 µM); MIC [20]: 0.391 µg/mL (≈ 1.18 µM); IC50 [28]: 37.5 µg/mL (≈ 113 µM); MIC [21]: 0.391 µg/mL (≈ 1.18 µM); Tmax [30]: 0.5 h; MIC [22]: 0.195 µg/mL (≈ 0.589 µM); MIC [24]: 0.391 µg/mL (≈ 1.18 µM)
